The record followed here is ChEMBL document CHEMBL1275595, “Antimicrobial activity of a halocidin-derived peptide resistant to attacks by proteases” (2010).

In general, MIC refers to the smallest concentration in the dilution series that meets the test's criterion for growth inhibition. A lower MIC goes with a more susceptible organism.

The structures appear in SMILES notation. In brackets after ≈: the same amount, converted by molar mass. Activity calls are given as the source filed them. Bridge positions count the residues as written; N and C are the ends. Peptide text beside a SMILES is read from it. I, II: the chains in the order shown.

Experiment [1] has as its system Staphylococcus aureus. Put plainly: Antimicrobial activity against methicillin-resistant Staphylococcus aureus CCARM 3696 by radial diffusion assay incubated with Staphylococcus aureus Culture supernatant for 1 hr. The class given is functional, organism-based.
Experiment [2] deals with Staphylococcus aureus. Put plainly: Antimicrobial activity against methicillin-resistant Staphylococcus aureus CCARM 3696 by colony count assay incubated with trypsin for 1 hr. Format: functional, organism-based. The procedure, abridged:
(§1)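 Peptide (20 μg) was incubated at 37°C with 50 nM trypsin in 100 μl of 10 mM sodium phosphate, then heated 10 min at 80°C and cooled. MRSA (100 μl, 2 × 10^7 CFU/ml) was added for 5 min. Aliquots were plated on TSA (1.5% agarose, 3% TSB in NaP) and counted after overnight growth at 37°C. Read-out was CFU/ml; repeated three times on different days.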

The test system of another experiment is Enterococcus faecium. The experiment can be described thus: Antimicrobial activity against vancomycin-resistant Enterococcus faecium CCARM 5028 after 18 hrs by broth dilution method. The class given is functional. The following applies: CCARM 5028, 18 h. The procedure, abridged: (§2)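 Broth dilution per CLSI. Bacteria were grown overnight to stationary phase in Mueller-Hinton broth and diluted in fresh MHB to 2 × 10^5 CFU/ml. Stocks at 640 μg/ml in 0.01% acetic acid were 2-fold serially diluted to 10 μg/ml, and 11 μl was added to 100 μl of bacteria. After 18 h at 37°C, MIC was the lowest concentration with no visible turbidity. Run in triplicate.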

For the next experiment, the system named is Escherichia coli. Put plainly: Antimicrobial activity against Escherichia coli KCTC 1039 after 18 hrs by broth dilution method. The following applies: KCTC 1039, 18 h. The class given is functional. The procedure, abridged:
(§3)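 Broth microdilution following CLSI recommendations. Bacteria were grown overnight to stationary phase in Mueller-Hinton broth, then diluted in fresh MHB to 2 × 10^5 CFU/ml. Peptide or antibiotic stocks of 640 μg/ml in 0.01% acetic acid were serially 2-fold diluted to 10 μg/ml, and each was added to the bacterial suspension at 11 μl per 100 μl. Plates were incubated 18 h at 37°C. MIC was taken as the lowest concentration giving no visible turbidity, in triplicate.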
On the technique in general: Dilution methods test growth across graded concentrations, often in twofold steps.

Experiment [3] relates to Staphylococcus aureus. The experiment can be described thus: Antimicrobial activity against methicillin-resistant Staphylococcus aureus CCARM 3696 by colony count assay incubated with trypsin for 10 mins. Format: functional, organism-based. The gist of the method:
as §1

For experiment [4], the system named is Staphylococcus aureus. Put plainly: Antimicrobial activity against methicillin-resistant Staphylococcus aureus CCARM 3696 by radial diffusion assay incubated with matrix metalloprotease 7 for 5 mins. The class given is functional, organism-based.
Experiment [5] relates to Staphylococcus aureus. The experiment can be described thus: Antimicrobial activity against methicillin-resistant Staphylococcus aureus CCARM 3696 after 18 hrs by broth dilution method. Format: functional. To be noted: CCARM 3696, 18 h. The procedure, abridged:
as §2

The test system of another experiment is Micrococcus luteus. The experiment can be described thus: Antimicrobial activity against Micrococcus luteus KCTC 9341 after 18 hrs by broth dilution method. Format: functional. To be noted: KCTC 9341, 18 h. The procedure, abridged: as §3
A further experiment deals with Pseudomonas aeruginosa. Put plainly: Antimicrobial activity against multidrug-resistant Pseudomonas aeruginosa CCARM 2161 after 18 hrs by broth dilution method. The class given is functional. To be noted: CCARM 2161, 18 h. The procedure, abridged:
as §2

The next experiment concerns Salmonella enterica. Put plainly: Antimicrobial activity against Salmonella enterica KCTC 2930 after 18 hrs by broth dilution method. The class given is functional. To be noted: KCTC 2930, 18 h. The procedure, abridged: as §3
In experiment [6] the test system is Staphylococcus aureus. The experiment can be described thus: Antimicrobial activity against methicillin-resistant Staphylococcus aureus CCARM 3696 by colony count assay incubated with trypsin for 20 mins. The class given is functional, organism-based. The procedure, abridged: as §1
In experiment [7] the test system is Staphylococcus aureus. The experiment can be described thus: Antimicrobial activity against methicillin-resistant Staphylococcus aureus CCARM 3696 by radial diffusion assay incubated with Pseudomonas aeruginosa Culture supernatant for 1 hr. Format: functional, organism-based.
The test system of a further experiment is Bacillus subtilis. The experiment can be described thus: Antimicrobial activity against Bacillus subtilis KCTC 2213 after 18 hrs by broth dilution method. The following applies: KCTC 2213, 18 h. Format: functional. The gist of the method:
as §3

In a further experiment the test system is Citrobacter freundii. Put plainly: Antimicrobial activity against Citrobacter freundii KCTC 2359 after 18 hrs by broth dilution method. To be noted: KCTC 2359, 18 h. Format: functional. The procedure, abridged:
as §3

A further experiment has as its system Klebsiella oxytoca. The experiment can be described thus: Antimicrobial activity against Klebsiella oxytoca KCTC 1686 after 18 hrs by broth dilution method. Format: functional. The following applies: KCTC 1686, 18 h. The gist of the method: as §3
The next experiment concerns Listeria monocytogenes. Put plainly: Antimicrobial activity against Listeria monocytogenes KCTC 19111 after 18 hrs by broth dilution method. Format: functional. To be noted: KCTC 19111, 18 h. The gist of the method: as §3
In experiment [8] the test system is Staphylococcus aureus. The experiment can be described thus: Antimicrobial activity against methicillin-resistant Staphylococcus aureus CCARM 3696 by radial diffusion assay incubated with chymotrypsin for 1 hr. Format: functional, organism-based.
The subject of experiment [9] is Staphylococcus aureus. Put plainly: Antimicrobial activity against methicillin-resistant Staphylococcus aureus CCARM 3696 by radial diffusion assay incubated with matrix metalloprotease 7 for 1 hr. Format: functional, organism-based.
Experiment [10] relates to Staphylococcus aureus. The experiment can be described thus: Antimicrobial activity against methicillin-resistant Staphylococcus aureus CCARM 3696 by radial diffusion assay incubated with trypsin. Format: functional, organism-based.

As for `CC[C@H](C)[C@H](NC(=O)CN)C(=O)NCC(=O)N[C@@H](CCCCN)C(=O)N[C@@H](Cc1ccccc1)C(=O)N[C@@H](CC(C)C)C(=O)N[C@@H](CCCCN)C(=O)N[C@@H](CCCCN)C(=O)N[C@@H](C)C(=O)N[C@@H](CCCCN)C(=O)N[C@@H](CCCCN)C(=O)N[C@@H](Cc1ccccc1)C(=O)NCC(=O)N[C@@H](CCCCN)C(=O)N[C@@H](C)C(=O)N[C@@H](Cc1ccccc1)C(=O)N[C@H](C(=O)N[C@@H](CCCCN)C(=O)N[C@H](C(=O)N[C@@H](CC(C)C)C(=O)N[C@@H](CCCCN)C(=O)N[C@@H](CCCCN)C(N)=O)[C@@H](C)CC)C(C)C` [PEXIGANAN] (H-GIGKFLKKAKKFGKAFVKILKK-NH2), the result in the experiment on Staphylococcus aureus [1], in the experiment with Staphylococcus aureus [3], in the experiment with Staphylococcus aureus [4], in the experiment on Staphylococcus aureus [6] and in the experiment with Staphylococcus aureus [7] was inactive. The outcome in the experiment with Staphylococcus aureus [2] was Active. Besides, the MIC with Enterococcus faecium was 8 µg/mL (≈ 3.23 µM); against Escherichia coli, 4 µg/mL (≈ 1.61 µM); with Staphylococcus aureus [5] it was 16 µg/mL (≈ 6.46 µM); against Micrococcus luteus it was 8 µg/mL (≈ 3.23 µM); against Pseudomonas aeruginosa, 8 µg/mL (≈ 3.23 µM); against Salmonella enterica it was 8 µg/mL (≈ 3.23 µM). Further, the MIC against Bacillus subtilis was 4 µg/mL (≈ 1.61 µM); against Citrobacter freundii it was 8 µg/mL (≈ 3.23 µM); against Klebsiella oxytoca, 8 µg/mL (≈ 3.23 µM); in the experiment with Listeria monocytogenes, 16 µg/mL (≈ 6.46 µM).

For the molecule `CC(C)C[C@H](NC(=O)CNC(=O)[C@H](Cc1cnc[nH]1)NC(=O)[C@H](Cc1cnc[nH]1)NC(=O)[C@H](CC(C)C)NC(=O)[C@H](CC(C)C)NC(=O)[C@H](C)NC(=O)[C@H](CCCCN)NC(=O)[C@H](CCCCN)NC(=O)[C@H](Cc1c[nH]c2ccccc12)NC(=O)[C@@H](N)CCCCN)C(=O)N[C@@H](CC(N)=O)C(=O)N[C@@H](CSSC[C@H](NC(=O)[C@H](CC(N)=O)NC(=O)[C@H](CC(C)C)NC(=O)CNC(=O)[C@H](Cc1cnc[nH]1)NC(=O)[C@H](Cc1cnc[nH]1)NC(=O)[C@H](CC(C)C)NC(=O)[C@H](CC(C)C)NC(=O)[C@H](C)NC(=O)[C@H](CCCCN)NC(=O)[C@H](CCCCN)NC(=O)[C@H](Cc1c[nH]c2ccccc12)NC(=O)[C@@H](N)CCCCN)C(=O)N[C@@H](C)C(=O)N[C@@H](CCCCN)C(=O)NCC(=O)N[C@H](C(=O)N[C@@H](CC(C)C)C(=O)N[C@@H](C)C(=O)O)C(C)C)C(=O)N[C@@H](C)C(=O)N[C@@H](CCCCN)C(=O)NCC(=O)N[C@H](C(=O)N[C@@H](CC(C)C)C(=O)N[C@@H](C)C(N)=O)C(C)C` (I: H-KWKKALLHHGLNCAKGVLA-NH2 / II: H-KWKKALLHHGLNCAKGVLA-OH; disulfide I:13-II:13), the outcome in the experiment with Staphylococcus aureus [1], in the experiment with Staphylococcus aureus [3], in the experiment with Staphylococcus aureus [10], with Staphylococcus aureus [6] and in the experiment with Staphylococcus aureus [7] was inactive. Besides, the result in the experiment on Staphylococcus aureus [2], in the experiment with Staphylococcus aureus [8] and in the experiment with Staphylococcus aureus [9] was Active. Further, the MIC with Enterococcus faecium was 2 µg/mL (≈ 0.479 µM); with Escherichia coli, 2 µg/mL (≈ 0.479 µM); against Staphylococcus aureus [5] it was 4 µg/mL (≈ 0.959 µM); in the experiment with Micrococcus luteus, 4 µg/mL (≈ 0.959 µM); with Pseudomonas aeruginosa, 4 µg/mL (≈ 0.959 µM); in the experiment on Salmonella enterica, 2 µg/mL (≈ 0.479 µM). In addition, the MIC with Bacillus subtilis is 2 µg/mL (≈ 0.479 µM); against Citrobacter freundii it was 4 µg/mL (≈ 0.959 µM); in the experiment with Klebsiella oxytoca it was 2 µg/mL (≈ 0.479 µM); in the experiment on Listeria monocytogenes, 2 µg/mL (≈ 0.479 µM).
